# Data: ChEMBL document CHEMBL4477200, “Design, Synthesis, and Preclinical Evaluation of 4-Substituted-5-methyl-furo[2,3-d]pyrimidines as Microtubule Targeting Agents That Are Effective against Multidrug Resistant Cancer Cells” (J Med Chem, 2016)
# pIC50: −log10 of the molar value. Calls of active or inactive are those of the source. The rule behind the calls is not given here.
# Experiments:
# [1] = tested on: HeLa; assay: Antiproliferative activity against multidrug resistant human HeLa cells expressing wild type beta3 tubulin after 48 hrs by SRB assay; type: functional, cell-based
# Outline: (§1)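 SRB assay; IC50 is the mean of three independent experiments, each run in triplicate. Cells were kept at 37 °C under 5% CO2. HeLa and SK-OV-3 lines (parental and MDR1-M6/6) were grown in Basal Medium Eagle with 10% FBS, 1% GlutaMAX and 50 µg/mL gentamycin. HeLa WTβIII was grown in DMEM with 10% FBS.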
# [2] = biological target: T1, Tubulin (Bos taurus) (UniProt Q6B856+Q862L2+Q862F3); assay: Displacement of [3H]colchicine from tubulin in bovine brain homogenate at 1 uM incubated for 10 mins by DEAE-cellulose filter assay; type: tissue-based
# [3] = tested on: RPMI-8226; assay: Cytotoxicity against human RPMI8226 cells assessed as growth inhibition after 48 hrs by SRB assay; type: functional; details: RPMI-8226, 48 h
# [4] = tested on: Hs-578T; assay: Cytotoxicity against human Hs 578T cells assessed as growth inhibition after 48 hrs by SRB assay; type: functional
# [5] = tested on: MDA-MB-468; assay: Cytotoxicity against human MDA-MB-468 cells assessed as growth inhibition after 48 hrs by SRB assay; type: functional; details: MDA-MB-468, 48 h
# [6] = tested on: SR; assay: Cytotoxicity against human SR cells assessed as growth inhibition after 48 hrs by SRB assay; type: functional
# [7] = biological target: Tubulin (Homo sapiens) (UniProt P68371+Q9H4B7+P0DPH7+P68366+Q13509+Q71U36+P04350+Q3ZCM7+P07437+P68363+Q9BQE3+Q6PEY2+Q13885+Q9BVA1+Q9BUF5); assay: Induction of microtubule disruption in human HeLa cells assessed as multipolarization of spindle at 5 times IC50 incubated for 18 hrs by indirect immunofluorescence analysis relative to vehicle-treated control; type: cell-based
# Outline: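 Mitotic spindles and microtubules were imaged by indirect immunofluorescence with a β-tubulin antibody and compared with vehicle-treated cells.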
# [8] = tested on: KM12; assay: Cytotoxicity against human KM12 cells assessed as growth inhibition after 48 hrs by SRB assay; type: functional; details: KM12, 48 h
# [9] = tested on: CCRF-CEM; assay: Cytotoxicity against human CCRF-CEM cells assessed as growth inhibition after 48 hrs by SRB assay; type: functional
# [10] = tested on: Malme-3M; assay: Cytotoxicity against human MALME-3M cells assessed as growth inhibition after 48 hrs by SRB assay; type: functional
# [11] = tested on: CAKI-1; assay: Cytotoxicity against human Caki1 cells assessed as growth inhibition after 48 hrs by SRB assay; type: functional; details: CAKI-1, 48 h
# [12] = tested on: SK-OV-3; assay: Antiproliferative activity against multidrug resistant human SKOV3 cells expressing MDR1-M6/6 after 48 hrs by SRB assay; type: functional, cell-based; details: SK-OV-3, 48 h; outline: as §1
# [13] = tested on: EKVX; assay: Cytotoxicity against human EKVX cells assessed as growth inhibition after 48 hrs by SRB assay; type: functional
# [14] = biological target: T1, Tubulin (Bos taurus); assay: Inhibition of [3H]colchicine binding to tubulin in bovine brain homogenate at 5 uM incubated for 10 mins by DEAE-cellulose filter assay; type: tissue-based
# [15] = tested on: SF-295; assay: Cytotoxicity against human SF295 cells assessed as growth inhibition after 48 hrs by SRB assay; type: functional; details: SF-295, 48 h
# [16] = tested on: MOLT-4; assay: Cytotoxicity against human MOLT4 cells assessed as growth inhibition after 48 hrs by SRB assay; type: functional; details: MOLT-4, 48 h
# [17] = tested on: DU-145; assay: Cytotoxicity against human DU145 cells assessed as growth inhibition after 48 hrs by SRB assay; type: functional; details: DU-145, 48 h
# [18] = tested on: A498; assay: Cytotoxicity against human A498 cells assessed as growth inhibition after 48 hrs by SRB assay; type: functional; details: A498, 48 h
# [19] = tested on: K562; assay: Cytotoxicity against human K562 cells assessed as growth inhibition after 48 hrs by SRB assay; type: functional; details: K562, 48 h
# [20] = tested on: NCI-H460; assay: Cytotoxicity against human NCI-H460 cells assessed as growth inhibition after 48 hrs by SRB assay; type: functional; details: NCI-H460, 48 h
# [21] = tested on: COLO 205; assay: Cytotoxicity against human COLO205 cells assessed as growth inhibition after 48 hrs by SRB assay; type: functional; details: COLO 205, 48 h
# [22] = tested on: MDA-MB-435; assay: Cytotoxicity against human MDA-MB-435 cells assessed as growth inhibition after 48 hrs by SRB assay; type: functional, cell-based
# [23] = tested on: HOP-62; assay: Cytotoxicity against human HOP62 cells assessed as growth inhibition after 48 hrs by SRB assay; type: functional; details: HOP-62, 48 h
# [24] = tested on: OVCAR-4; assay: Cytotoxicity against human OVCAR4 cells assessed as growth inhibition after 48 hrs by SRB assay; type: functional; details: OVCAR-4, 48 h
# [25] = tested on: SNB-19; assay: Cytotoxicity against human SNB19 cells assessed as growth inhibition after 48 hrs by SRB assay; type: functional; details: SNB-19, 48 h
# [26] = tested on: HeLa; assay: Relative ratio of IC50 for human HeLa cells expressing wild type beta3 tubulin to IC50 for human HeLa cells; type: functional
# [27] = tested on: TK-10; assay: Cytotoxicity against human TK10 cells assessed as growth inhibition after 48 hrs by SRB assay; type: functional; details: TK-10, 48 h
# [28] = tested on: SW-620; assay: Cytotoxicity against human SW620 cells assessed as growth inhibition after 48 hrs by SRB assay; type: functional; details: SW-620, 48 h
# [29] = tested on: SNB-75; assay: Cytotoxicity against human SNB75 cells assessed as growth inhibition after 48 hrs by SRB assay; type: functional; details: SNB-75, 48 h
# [30] = tested on: ACHN; assay: Cytotoxicity against human ACHN cells assessed as growth inhibition after 48 hrs by SRB assay; type: functional
# [31] = tested on: HT-29; assay: Cytotoxicity against human HT-29 cells assessed as growth inhibition after 48 hrs by SRB assay; type: functional; details: HT-29, 48 h
# [32] = tested on: HCT-15; assay: Cytotoxicity against human HCT15 cells assessed as growth inhibition after 48 hrs by SRB assay; type: functional; details: HCT-15, 48 h
# [33] = tested on: U-251; assay: Cytotoxicity against human U251 cells assessed as growth inhibition after 48 hrs by SRB assay; type: functional; details: U-251, 48 h
# [34] = tested on: A549; assay: Cytotoxicity against human A549 cells assessed as growth inhibition after 48 hrs by SRB assay; type: functional; details: A549, 48 h
# [35] = tested on: RXF 393; assay: Cytotoxicity against human RXF393 cells assessed as growth inhibition after 48 hrs by SRB assay; type: functional; details: RXF 393, 48 h
# [36] = tested on: LOX IMVI; assay: Cytotoxicity against human LOXIMVI cells assessed as growth inhibition after 48 hrs by SRB assay; type: functional
# [37] = tested on: HeLa; assay: Cell cycle arrest in human HeLa cells assessed as accumulation at G2/M phase at 5 times IC50 after 18 hrs by flow cytometry (reference value: 17.11 +/- 1.09%); type: functional
# [38] = tested on: HCC 2998; assay: Cytotoxicity against human HCC2998 cells assessed as growth inhibition after 48 hrs by SRB assay; type: functional; details: HCC 2998, 48 h
# [39] = tested on: HOP-92; assay: Cytotoxicity against human HOP92 cells assessed as growth inhibition after 48 hrs by SRB assay; type: functional; details: HOP-92, 48 h
# [40] = tested on: SF-539; assay: Cytotoxicity against human SF539 cells assessed as growth inhibition after 48 hrs by SRB assay; type: functional; details: SF-539, 48 h
# [41] = tested on: PC-3; assay: Cytotoxicity against human PC3 cells assessed as growth inhibition after 48 hrs by SRB assay; type: functional; details: PC-3, 48 h
compound,measurement,setting,value
COc1ccc(N(C)c2ncnc3occ(C)c23)cc1,pIC50,[1],8.09
same,inhibition,[2],71%
same,GI50,[3],< 10 nM
same,GI50,[4],< 10 nM
same,GI50,[5],< 10 nM
same,GI50,[6],< 10 nM
same,Activity,[7],Active
same,GI50,[8],< 10 nM
same,GI50,[9],< 10 nM
same,GI50,[10],38.7 nM
same,GI50,[11],< 10 nM
same,pIC50,[12],8.08
same,GI50,[13],< 10 nM
same,inhibition,[14],96%
same,GI50,[15],< 10 nM
same,GI50,[16],< 10 nM
same,GI50,[17],< 10 nM
same,GI50,[18],< 10 nM
same,GI50,[19],< 10 nM
same,GI50,[20],< 10 nM
same,GI50,[21],< 10 nM
same,GI50,[22],<10 nM
same,GI50,[23],18.4 nM
same,GI50,[24],< 10 nM
same,GI50,[25],< 10 nM
same,Ratio IC50,[26],0.9
same,GI50,[27],75.3 nM
same,GI50,[28],< 10 nM
same,GI50,[29],< 10 nM
same,GI50,[30],22.5 nM
same,GI50,[31],< 10 nM
same,GI50,[32],< 10 nM
same,GI50,[33],< 10 nM
same,GI50,[34],< 10 nM
same,GI50,[35],< 10 nM
same,GI50,[36],< 10 nM
same,Activity,[37],66.99%
same,GI50,[38],< 10 nM
same,GI50,[39],62.5 nM
same,GI50,[40],< 10 nM
same,GI50,[41],< 10 nM
